Measured values reported in ChEMBL document CHEMBL4382240, “Discovery of novel 2,5-dihydroxyterephthalamide derivatives as multifunctional agents for the treatment of Alzheimer's disease” (Bioorg Med Chem, 2018).
Calls of active or inactive are those of the source. The rule behind the calls is not given here.

Assays:
Acetylcholinesterase [1] = biological target: T1, Acetylcholinesterase (Rattus norvegicus, UniProt P37136); assay: Inhibition of rat cortex AChE using acetylthiocholine iodide as substrate after 15 mins by Ellman's method
T1 sequence (P37136 whole entry): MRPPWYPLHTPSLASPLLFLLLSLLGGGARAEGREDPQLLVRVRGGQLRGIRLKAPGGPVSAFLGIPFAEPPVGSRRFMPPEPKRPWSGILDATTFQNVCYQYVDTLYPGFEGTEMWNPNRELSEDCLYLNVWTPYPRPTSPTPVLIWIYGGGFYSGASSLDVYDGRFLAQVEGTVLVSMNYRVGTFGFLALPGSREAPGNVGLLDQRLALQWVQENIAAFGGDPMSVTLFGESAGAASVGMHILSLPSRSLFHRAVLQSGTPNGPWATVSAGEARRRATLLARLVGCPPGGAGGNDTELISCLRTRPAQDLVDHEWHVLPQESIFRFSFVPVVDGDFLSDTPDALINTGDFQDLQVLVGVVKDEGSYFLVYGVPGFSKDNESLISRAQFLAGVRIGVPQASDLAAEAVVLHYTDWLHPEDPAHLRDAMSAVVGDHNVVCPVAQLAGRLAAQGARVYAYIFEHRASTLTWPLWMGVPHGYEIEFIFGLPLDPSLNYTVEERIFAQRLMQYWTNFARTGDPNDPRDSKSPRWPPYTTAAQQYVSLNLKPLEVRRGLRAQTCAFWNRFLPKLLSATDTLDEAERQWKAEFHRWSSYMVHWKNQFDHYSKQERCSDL

Butyrylcholinesterase = Butyrylcholinesterase (Rattus norvegicus, UniProt Q9JKC1); assay: Inhibition of rat serum BuChE using butyrylthiocholine iodide as substrate after 15 mins by Ellman's method; assay type: ADME
Acetylcholinesterase [2] = biological target: Acetylcholinesterase (Electrophorus electricus, UniProt O42275); assay: Inhibition of electric eel AChE using acetylthiocholine iodide as substrate after 15 mins by Ellman's method
[3] = Antioxidant activity assessed as trolox equivalent of APPH-induced radical scavenging activity at 5 uM preincubated for 15 mins followed by AAPH addition measured every minute for 90 mins by ORAC fluorescein assay; assay type: functional
Method in brief: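 ORAC-FL in 75 mM phosphate buffer, pH 7.4. Fluorescein (150 nM final) and sample (tested at 1–10 µM) incubated 15 min at 37 °C. AAPH (12 mM final) then added, and fluorescence (ex 485/em 535 nm) read every minute for 90 min. Trolox standard 1–8 µM; result expressed as µM Trolox equivalent per µM compound. Duplicate wells; three independent experiments.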

[4] = biological target: T2, Amyloid-beta precursor protein (Homo sapiens, UniProt P05067); assay: Inhibition of human amyloid beta (1 to 42) self-induced aggregation at 25 uM after 24 hrs by Thioflavin T based fluorometric assay relative to control
Method in brief: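 Aβ1-42 (25 µM final) incubated with compound (25 µM final) in 50 mM phosphate buffer, pH 7.4, for 24 h at 37 °C under a sealing film. ThT (5 µM) in 50 mM glycine-NaOH, pH 8.5, then added and fluorescence measured. Triplicate; mean ± SD of three independent experiments.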

[5] = Inhibition of Cu2+ induced human amyloid beta (1 to 42) aggregation at 25 uM after 24 hrs by Thioflavin T based fluorometric assay relative to control
Method in brief: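 Aβ1-42 (25 µM) and Cu2+ (25 µM) in HEPES buffer (20 mM, pH 6.6, 150 mM NaCl), with or without compound (25 µM final), incubated 24 h at 37 °C. ThT (5 µM) in glycine-NaOH, pH 8.5, added and fluorescence read. Triplicate; three independent experiments.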

[6] = Cytotoxicity against […] cells assessed as decrease in cell viability up to 10 uM preincubated for 30 mins followed by LPS stimulation and measured after 24 hrs by MTT assay; assay type: cell-based
Method in brief: (§1)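 BV-2 cells grown 24 h, then treated with compound (0.5, 2.5, 10.0 µM) for 30 min, with or without LPS (1.0 µg/mL), for a further 24 h. MTT (5 mg/mL) added for 4 h, formazan dissolved in DMSO, A490 read. Viability given as percent of untreated cells. Triplicate wells; three independent experiments.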

[7] = Cytotoxicity against […] cells assessed as decrease in cell viability up to 10 uM measured after 24 hrs by MTT assay; assay type: cell-based; method in brief: as §1
[8] = Anti-inflammatory activity in […] cells assessed as inhibition of LPS-stimulated NO release at 2.5 uM preincubated for 30 mins followed by LPS stimulation and measured after 24 hrs by Griess reagent based assay relative to control; assay type: functional; details: BV-2
Method in brief: (§2)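 BV-2 cells cultured 24 h in DMEM (10% FBS, glutamine, pyruvate, pen/strep) at 37 °C, 5% CO2. Compound (DMSO stock diluted in PBS) added 30 min before LPS (1.0 µg/mL), then 24 h. Nitrite in supernatant measured by Griess reagent for 10 min at room temperature, A540, against a NaNO2 standard curve. Triplicate wells; mean ± SD of three independent experiments.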

[9] = Anti-inflammatory activity in […] cells assessed as inhibition of LPS-stimulated NO release at 10 uM preincubated for 30 mins followed by LPS stimulation and measured after 24 hrs by Griess reagent based assay relative to control; assay type: functional; details: BV-2; method in brief: as §2
[10] = Anti-inflammatory activity in […] cells assessed as inhibition of LPS-stimulated TNFalpha release at 2.5 uM preincubated for 30 mins followed by LPS stimulation and measured after 24 hrs by ELISA relative to control; assay type: functional; details: BV-2
Method in brief: (§3)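 Confluent BV-2 cells in DMEM preincubated 30 min with compound, tested over 0.5–10 µM, then stimulated with LPS (1.0 µg/mL) for 24 h. Released TNF-α measured by ELISA following kit instructions. Triplicate wells; mean ± SD of three independent experiments.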

[11] = Anti-inflammatory activity in […] cells assessed as inhibition of LPS-stimulated TNFalpha release at 10 uM preincubated for 30 mins followed by LPS stimulation and measured after 24 hrs by ELISA relative to control; assay type: functional; details: BV-2; method in brief: as §3
Acetylcholinesterase [12] = biological target: T1, Acetylcholinesterase; assay: Inhibition of rat AChE
Method in brief: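 Ellman assay using 5% rat cortex homogenate, preincubated 5 min with iso-OMPA (4.0 mmol/L) to block BuChE. Acetylthiocholine iodide (1 mmol/L) with inhibitor dilutions in phosphate buffer ([…], pH 7.40), incubated 15 min at 37 °C. Stopped with 0.2% DTNB, absorbance read at 405 nm. IC50 as mean of three independent experiments, each in triplicate.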

Homo sapiens [13] = species: Homo sapiens; assay: Anti-inflammatory activity in […] cells assessed as inhibition of LPS-stimulated NO release preincubated for 30 mins followed by LPS stimulation and measured after 24 hrs by Griess reagent based assay; assay type: functional, cell-based
[14] = biological target: T2, Amyloid-beta precursor protein; assay: Inhibition of human amyloid beta (1 to 42) self-induced aggregation after 24 hrs by Thioflavin T based fluorometric assay
Method in brief: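 Self-induced Aβ1-42 aggregation (25 µM peptide) in phosphate buffer, pH 7.4, for 24 h at 37 °C with varying compound concentrations. Aggregation read by ThT fluorescence (5 µM ThT, glycine-NaOH pH 8.5).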

[15] = biological target: T2, Amyloid-beta precursor protein; assay: Disaggregation of self-induced preformed fibrils of human amyloid beta (1 to 42) at 25 uM after 24 hrs by Thioflavin T based fluorometric assay relative to control
Method in brief: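 Aβ1-42 diluted in HEPES buffer (20 mM, pH 6.6, 150 mM NaCl) and pre-aggregated 24 h at 37 °C. Compound (25 µM) then added for another 24 h at 37 °C on a sealed plate. Remaining fibrils read by ThT fluorescence in glycine-NaOH, pH 8.5. Triplicate; three independent experiments.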

[16] = Disaggregation of Cu2+ induced preformed fibrils of human amyloid beta (1 to 42) at 25 uM after 24 hrs by Thioflavin T based fluorometric assay relative to control
Method in brief: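 Aβ1-42 (25 µM) with Cu2+ (25 µM) in HEPES buffer pre-aggregated 24 h at 37 °C. Compound (25 µM) then added for a further 24 h at 37 °C. Fibril content measured by ThT fluorescence (glycine-NaOH, pH 8.5). Triplicate; three independent experiments.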

[17] = Effective permeability of the compound in PBS/EtOH at 100 ug/ml after 18 hrs by PAMPA; assay type: ADME; details: read-out: Peff
[18] = Effect on NO release in […] cells up to 10 uM after 24 hrs by Griess reagent based assay; assay type: ADME, cell-based
Method in brief: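 BV-2 cells in DMEM treated with compound alone, without LPS, up to 10 µM. Nitrite in culture supernatant measured by Griess reagent (A540) against a NaNO2 standard curve. Mean ± SD of three independent experiments.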

[19] = Effect on TNFalpha release in […] cells up to 10 uM after 24 hrs by ELISA; assay type: ADME, cell-based
Method in brief: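 BV-2 cells exposed to compound up to 10 µM with no added LPS. TNF-α in the medium measured by ELISA. Mean ± SD of three independent experiments.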

Homo sapiens [20] = species: Homo sapiens; assay: Anti-inflammatory activity in […] cells assessed as inhibition of LPS-stimulated TNFalpha release preincubated for 30 mins followed by LPS stimulation and measured after 24 hrs by ELISA; assay type: functional, cell-based; method in brief: as §3
Homo sapiens [21] = species: Homo sapiens; assay: Anti-inflammatory activity in […] cells assessed as inhibition of LPS-stimulated TNFalpha release at 0.5 uM preincubated for 30 mins followed by LPS stimulation and measured after 24 hrs by ELISA; assay type: functional, cell-based; method in brief: as §3
Acetylcholinesterase [22] = biological target: Acetylcholinesterase (Homo sapiens, UniProt P22303); assay: Inhibition of acetylcholinesterase (unknown origin)
Sequence of Acetylcholinesterase (Homo sapiens, UniProt P22303) (P22303 whole entry): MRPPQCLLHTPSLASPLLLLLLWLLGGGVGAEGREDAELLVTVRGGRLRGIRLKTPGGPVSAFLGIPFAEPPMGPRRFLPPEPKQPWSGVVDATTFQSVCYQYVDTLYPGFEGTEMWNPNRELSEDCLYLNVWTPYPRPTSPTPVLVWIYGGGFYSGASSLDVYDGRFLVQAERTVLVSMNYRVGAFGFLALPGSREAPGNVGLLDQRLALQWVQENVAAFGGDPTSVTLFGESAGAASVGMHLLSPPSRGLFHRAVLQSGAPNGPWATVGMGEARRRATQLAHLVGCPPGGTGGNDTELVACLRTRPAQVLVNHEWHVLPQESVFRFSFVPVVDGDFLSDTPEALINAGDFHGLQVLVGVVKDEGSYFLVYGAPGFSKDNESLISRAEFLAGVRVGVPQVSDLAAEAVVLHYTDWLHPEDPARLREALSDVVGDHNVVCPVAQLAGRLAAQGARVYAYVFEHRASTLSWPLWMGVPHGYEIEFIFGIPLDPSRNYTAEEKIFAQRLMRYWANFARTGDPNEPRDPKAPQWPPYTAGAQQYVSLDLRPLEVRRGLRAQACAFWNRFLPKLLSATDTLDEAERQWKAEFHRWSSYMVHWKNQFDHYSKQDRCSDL

T2 sequence (P05067 whole entry): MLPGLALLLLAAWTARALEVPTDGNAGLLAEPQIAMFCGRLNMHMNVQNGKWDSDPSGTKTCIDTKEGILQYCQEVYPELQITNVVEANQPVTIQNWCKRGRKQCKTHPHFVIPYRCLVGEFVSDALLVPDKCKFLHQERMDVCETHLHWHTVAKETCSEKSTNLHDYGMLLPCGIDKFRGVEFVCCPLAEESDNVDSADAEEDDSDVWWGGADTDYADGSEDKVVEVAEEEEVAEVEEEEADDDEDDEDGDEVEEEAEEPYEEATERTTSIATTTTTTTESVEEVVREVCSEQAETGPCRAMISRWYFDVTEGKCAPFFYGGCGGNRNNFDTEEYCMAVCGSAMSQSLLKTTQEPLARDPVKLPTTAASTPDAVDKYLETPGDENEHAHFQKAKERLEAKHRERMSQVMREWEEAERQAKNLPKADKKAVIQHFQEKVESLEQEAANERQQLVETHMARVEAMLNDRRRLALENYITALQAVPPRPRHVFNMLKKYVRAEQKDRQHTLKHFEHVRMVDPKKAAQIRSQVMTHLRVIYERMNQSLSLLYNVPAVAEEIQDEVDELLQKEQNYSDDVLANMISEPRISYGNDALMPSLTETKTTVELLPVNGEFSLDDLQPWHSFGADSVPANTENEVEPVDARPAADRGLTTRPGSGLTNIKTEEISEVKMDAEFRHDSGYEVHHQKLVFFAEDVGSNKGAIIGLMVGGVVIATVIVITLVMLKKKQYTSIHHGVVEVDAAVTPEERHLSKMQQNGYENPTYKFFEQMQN
Sequence of Acetylcholinesterase (Electrophorus electricus, UniProt O42275) (O42275 whole entry): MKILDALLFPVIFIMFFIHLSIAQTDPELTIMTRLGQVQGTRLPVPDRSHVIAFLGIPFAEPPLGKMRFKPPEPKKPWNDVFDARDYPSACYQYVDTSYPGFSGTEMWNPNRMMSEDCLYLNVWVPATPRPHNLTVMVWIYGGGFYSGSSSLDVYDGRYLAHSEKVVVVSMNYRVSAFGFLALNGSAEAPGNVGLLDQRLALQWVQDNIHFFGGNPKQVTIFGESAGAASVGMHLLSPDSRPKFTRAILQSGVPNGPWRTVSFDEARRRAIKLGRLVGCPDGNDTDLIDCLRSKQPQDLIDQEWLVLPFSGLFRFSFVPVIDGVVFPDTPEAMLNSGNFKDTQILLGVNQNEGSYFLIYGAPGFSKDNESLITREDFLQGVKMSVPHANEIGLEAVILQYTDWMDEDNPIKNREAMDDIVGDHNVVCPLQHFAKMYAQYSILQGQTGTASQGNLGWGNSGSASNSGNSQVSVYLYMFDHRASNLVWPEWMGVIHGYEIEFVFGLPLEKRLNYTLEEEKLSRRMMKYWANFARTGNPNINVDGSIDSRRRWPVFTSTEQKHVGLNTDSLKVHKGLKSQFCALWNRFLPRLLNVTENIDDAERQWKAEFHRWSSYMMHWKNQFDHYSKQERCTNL
Sequence of Butyrylcholinesterase (Q9JKC1 whole entry): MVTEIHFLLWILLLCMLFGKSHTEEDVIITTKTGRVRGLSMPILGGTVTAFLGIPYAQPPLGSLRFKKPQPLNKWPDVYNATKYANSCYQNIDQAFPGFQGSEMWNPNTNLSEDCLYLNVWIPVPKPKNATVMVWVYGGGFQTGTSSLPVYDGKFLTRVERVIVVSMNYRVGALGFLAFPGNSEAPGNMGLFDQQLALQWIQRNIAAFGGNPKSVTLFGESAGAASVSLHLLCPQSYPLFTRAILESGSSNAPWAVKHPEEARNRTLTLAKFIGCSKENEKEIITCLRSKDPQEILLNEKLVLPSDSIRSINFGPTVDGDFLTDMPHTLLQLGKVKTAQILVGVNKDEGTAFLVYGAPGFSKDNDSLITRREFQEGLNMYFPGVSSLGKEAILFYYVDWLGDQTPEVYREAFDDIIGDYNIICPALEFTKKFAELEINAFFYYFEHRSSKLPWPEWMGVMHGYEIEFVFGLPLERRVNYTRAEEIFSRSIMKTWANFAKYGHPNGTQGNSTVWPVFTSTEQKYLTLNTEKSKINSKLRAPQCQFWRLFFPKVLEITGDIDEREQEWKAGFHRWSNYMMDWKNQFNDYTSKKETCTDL

Row | SMILES | IC50 (Acetylcholinesterase [1]) | IC50 (Butyrylcholinesterase) | IC50 (Acetylcholinesterase [2]) | Activity [3] | inhibition [4] | inhibition [5] | Activity [6] | Activity [7] | inhibition at 2.5 µM [8] | inhibition at 10 µM [9] | inhibition at 2.5 µM [10] | inhibition at 10 µM [11] | inhibition (Homo sapiens [13]) | IC50 [14] | Activity [15] | Activity [16] | Activity [18] | Activity [19] | inhibition (Homo sapiens [20]) | inhibition (Homo sapiens [21]) | further results
1 | O=C(O)c1cc(O)c(C(=O)O)cc1O | > 100000 nM | > 100 µM | > 100 µM | 4.7 equiv | 4.7% | 8.1% | Non-Toxic | Non-Toxic | 8.3% | 12.5% | 5.9% | 18.2% | – | – | – | – | – | – | – | – | –
2 | CCN(CCCCCCNC1=CC(=O)C(NCCCCCCN(CC)Cc2ccccc2OC)=CC1=O)Cc1ccccc1OC [MEMOQUIN] | – | – | – | 0.77 equiv | – | – | – | – | – | – | – | – | – | – | – | – | – | – | – | – | IC50 (Acetylcholinesterase [12]): 1.55 nM
3 | CCN(CCCCCCNC(=O)c1cc(O)c(C(=O)NCCCCCCN(CC)Cc2ccccc2OC)cc1O)Cc1ccccc1OC | 1680 nM | > 100 µM | 6.75 µM | 1.43 equiv | 99.6% | 89.9% | Non-Toxic | Non-Toxic | 33.3% | 63.3% | 20.6% | 50.6% | Dose-dependent effect | 3.31 µM | 83.8% | 85.3% | Non-Toxic | Non-Toxic | Dose-dependent effect | inactive | Papp at 18 h, 100 ug/ml [17]: 5.54 ×10⁻⁶ cm/s
4 | CCN(CCCNC(=O)c1cc(O)c(C(=O)NCCCN(CC)Cc2ccccc2OC)cc1O)Cc1ccccc1OC | 670 nM | > 100 µM | 11.4 µM | 1.1 equiv | 98.2% | 88.8% | Non-Toxic | Non-Toxic | 35% | 50.8% | 28.2% | 41.1% | Dose-dependent effect | 2.41 µM | 77.3% | 73.1% | Non-Toxic | Non-Toxic | Dose-dependent effect | inactive | Papp at 18 h, 100 ug/ml [17]: 4.23 ×10⁻⁶ cm/s
5 | CC(C(=O)O)c1ccc(-c2ccccc2)c(F)c1 (stereo not drawn) [FLURBIPROFEN] | – | – | – | – | – | – | Non-Toxic | Non-Toxic | 11.8% | 23% | 9.6% | 30.3% | – | – | – | – | – | – | – | – | –
6 | O=C(O)c1ccccc1O [SALICYLIC ACID] | – | – | – | – | – | – | – | – | – | – | – | – | – | – | – | – | – | – | – | – | IC50 (Acetylcholinesterase [22]): 346 µM
7 | COc1ccccc1CN(C)CCCCNC(=O)c1cc(O)c(C(=O)NCCCCN(C)Cc2ccccc2OC)cc1O | 7370 nM | 19.2 µM | 5.87 µM | 0.64 equiv | 98.6% | 65.4% | Non-Toxic | Non-Toxic | 36.7% | 57.5% | 32.9% | 59.4% | Dose-dependent effect | 3.45 µM | 80.3% | 76.3% | Non-Toxic | Non-Toxic | Dose-dependent effect | inactive | –
